Data set [1] in a line: folding enthalpy; higher = less favourable; fluorescence melt of hairpins on a sequencing array, two-state fit. The settings on record: sodium 0.088 M. In short, it runs like this:
(§1)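 Two-state fits, bootstrapped, provided melting temperature and folding enthalpy from Cy3 fluorescence normalised to pre-quench Cy3 and to control constructs. Library hairpins with annealed Cy3 and quencher oligos were imaged on a sequenced MiSeq flow cell in 50 mM Na-HEPES pH 8.0, 25 mM NaCl, at 2.5 °C intervals up to 60 °C. Four replicates were combined with inverse-variance weighting. A 9.35 °C upward shift was applied to fitted temperatures to match UV melts.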

The nature of data set [2]: melting temperature; fluorescence melt of hairpins on a sequencing array, two-state fit, raised by 9.35 °C to match UV melts. The conditions noted are these: sodium 0.088 M. In short, it runs like this: as §1

This note sets out measurements from the array DNA melting data of Ke et al. (doi:10.1101/2024.01.08.574731).

In the case of GTGGGGGCGAAAGCCCAC (((..(((....)))))), the folding enthalpy in data set [1] was -15.1 kcal/mol. For the same sequence, the Tm in data set [2] is 65.5 °C.

As for GTGGGTACGAAAGTACAC (((..(((....)))))), the folding enthalpy in data set [1] is -31.6 kcal/mol. The Tm in data set [2] turned out to be 55 °C.

For the sequence GTGGGTCGAAAGACTCAC (((.(((....))).))), the folding enthalpy in data set [1] is -40.4 kcal/mol. The Tm in data set [2] came out at 59 °C.

With GTGGGTGCGAAAGCACAC (((..(((....)))))), the folding enthalpy in data set [1] was -17.5 kcal/mol. Further, in data set [2], the Tm was 64.2 °C.

Turning to GTGGGTGGAAACACCTAC ((.((((....)))).)), the folding enthalpy in data set [1] was -21.3 kcal/mol. Besides, the Tm in data set [2] turned out to be 51 °C.

Regarding GTGGGTGGAAACACCTGC (..((((....))))..), in data set [1], the folding enthalpy is -14.7 kcal/mol. For the same sequence, in data set [2], the Tm was found to be 43 °C.

GTGGTAACGAAAGTTCAC (((..(((....)))))): the folding enthalpy in data set [1] is -10.7 kcal/mol. Also, the Tm in data set [2] is 35.7 °C.

With GTGGTAGCGAAAGCTCAC (((..(((....)))))), the folding enthalpy in data set [1] was -18.1 kcal/mol. Moreover, the Tm in data set [2] was found to be 43.8 °C.

In the case of GTGGTCGAAAGACCCCAC ((((((....)))..))), the folding enthalpy in data set [1] was -9.79 kcal/mol. The Tm in data set [2] stood at 38 °C.

For the sequence GTGGTCGAAAGACCGCAC ((((((....)))..))), the folding enthalpy in data set [1] was -11.6 kcal/mol. Further, the Tm in data set [2] came to 55.6 °C.

GTGGTCGAAAGACGCAC ((((((....))).))): in data set [1], the folding enthalpy is -16.3 kcal/mol. In data set [2], the Tm is 49.3 °C.

With GTGGTCGAAAGACGGCAC ((((((....)))..))), the folding enthalpy in data set [1] is -16.8 kcal/mol. In addition, in data set [2], the Tm was 38.5 °C.

For the sequence GTGGTCGAAAGACTCAC ((((((....))).))), the folding enthalpy in data set [1] is -19.6 kcal/mol. Moreover, the Tm in data set [2] was found to be 46.2 °C.

In the case of GTGGTCGCGAAAGCGCAC (((..(((....)))))), the folding enthalpy in data set [1] was -12.4 kcal/mol. Also, the Tm in data set [2] is 44.9 °C.

GTGGTCGGAAACGACTAC ((.((((....)))).)): the folding enthalpy in data set [1] is -30 kcal/mol. The Tm in data set [2] was 53.7 °C.

As for GTGGTCGGAAACGATCGC (.(.(((....))).).), the folding enthalpy in data set [1] is -22.4 kcal/mol. Moreover, the Tm in data set [2] was 46.1 °C.

With GTGGTCTCGAAAGAGCAC (((..(((....)))))), the folding enthalpy in data set [1] is -25.9 kcal/mol. Moreover, in data set [2], the Tm worked out at 48.8 °C.

For GTGGTGGGAAACCACCGC (.(((((....))))).), in data set [1], the folding enthalpy is -29.4 kcal/mol. Moreover, in data set [2], the Tm was 60.5 °C.

As for GTGGTGGGAAACCACTAC ((.((((....)))).)), the folding enthalpy in data set [1] is -22.5 kcal/mol. For the same sequence, the Tm in data set [2] was 56.1 °C.

For GTGGTGGGAAACCACTGC (..((((....))))..), the folding enthalpy in data set [1] was -24.2 kcal/mol. In data set [2], the Tm was found to be 55.1 °C.

As for GTGGTTCGAAAGAATCAC (((.(((....))).))), the folding enthalpy in data set [1] was -47.5 kcal/mol. Besides, the Tm in data set [2] came out at 53.7 °C.

Regarding GTGGTTGAAAAACCAC ((((((....)))))), in data set [1], the folding enthalpy is -37.8 kcal/mol. Moreover, the Tm in data set [2] amounted to 59.7 °C.

With GTGGTTGGAAACAATCAC (((.(((....))).))), the folding enthalpy in data set [1] is -36.6 kcal/mol. In data set [2], the Tm is 47.7 °C.

Regarding GTGTAACGAAAGTTCAC (((.(((....)))))), the folding enthalpy in data set [1] is -20 kcal/mol. In addition, the Tm in data set [2] came to 44.6 °C.

For the sequence GTGTAAGGAAACCTACAC (((((.(....).))))), the folding enthalpy in data set [1] was -30.6 kcal/mol. In addition, in data set [2], the Tm turned out to be 38.1 °C.

For GTGTAAGGAAACTTATAC ((.((((....)))).)), in data set [1], the folding enthalpy was -19.6 kcal/mol. Further, in data set [2], the Tm worked out at 33.8 °C.

In the case of GTGTACCCGAAAGGGCAC (((..(((....)))))), in data set [1], the folding enthalpy is -20.6 kcal/mol. For the same sequence, in data set [2], the Tm stood at 48.3 °C.

For GTGTACGAAAGTAGGCAC ((((((....)))..))), the folding enthalpy in data set [1] is -16.5 kcal/mol. The Tm in data set [2] came out at 32.8 °C.

In the case of GTGTAGAAATACAC (((((....))))), in data set [1], the folding enthalpy is -21.8 kcal/mol. The Tm in data set [2] stood at 41.6 °C.

Take GTGTAGCGAAAGCTCAC (((.(((....)))))): the folding enthalpy in data set [1] is -23.2 kcal/mol. Moreover, the Tm in data set [2] was determined as 51.8 °C.

Regarding GTGTAGGAAACTACAC ((((((....)))))), the folding enthalpy in data set [1] was -38.1 kcal/mol. In addition, the Tm in data set [2] was determined as 53.5 °C.

Regarding GTGTAGGGAAACCTATAC ((.((((....)))).)), in data set [1], the folding enthalpy is -24.8 kcal/mol. Moreover, in data set [2], the Tm was found to be 38.2 °C.

On to GTGTAGTCGAAAGACCAC (((..(((....)))))), for which the folding enthalpy in data set [1] was -19.5 kcal/mol. Moreover, the Tm in data set [2] worked out at 42.1 °C.

For GTGTATCGAAAGATCAC (((.(((....)))))), the folding enthalpy in data set [1] is -29.4 kcal/mol. Also, the Tm in data set [2] is 46 °C.

For the sequence GTGTATCGAAAGATCCAC (((.(((....))).))), in data set [1], the folding enthalpy is -33.5 kcal/mol. In addition, the Tm in data set [2] came out at 41.2 °C.

For GTGTATGCGAAAGCACAC (((..(((....)))))), the folding enthalpy in data set [1] is -22.1 kcal/mol. The Tm in data set [2] was 45.4 °C.

For GTGTATTCGAAAGAACAC (((..(((....)))))), the folding enthalpy in data set [1] was -19.1 kcal/mol. Moreover, the Tm in data set [2] was found to be 32.8 °C.
